Measurements as given in PubChem BioAssay.
The source made the active and inactive calls.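 The calls were made as follows, unless noted: active = GFP response above 150% of the DMSO level; inconclusive = fewer than 70 events counted for a yeast strain; inactive = the rest.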

Tests used:
[1] = hit retest on RPL19A-GFP reporter strain – cell-based, S. cerevisiae, flow cytometry, cherry picks, mother/daughter gates, confirmation (AID 2270;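 active = GFP response below 50% of the DMSO control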); details: 3 h, at 10 µM, stronger effect = lower value, 100 = same GFP as DMSO wells
[2] = yeast TOR pathway reporter LAP4-GFP change – cell-based, cherry picks, flow cytometry, mother/daughter gates, confirmation (AID 2271;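 active = GFP response above 150% of the DMSO control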;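 also: ratio of sample to DMSO plate mean so 100% equals DMSO level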); details: S. cerevisiae LAP4-GFP strain, 3 h, at 10 µM, stronger effect = higher value, 100 means same as DMSO control
How it was run: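 Test system: GFP-fusion yeast strain. Medium: synthetic complete (SC) yeast growth medium. Timing: 3 h treatment at 30 °C with rotation. Measured by: GFP by flow cytometry. Control set: positive rapamycin (400 ng/mL), negative DMSO.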

[3] = TOR pathway reporter MEP2-GFP, retest of hits – S. cerevisiae, flow cytometry GFP, cherry picks, confirmation (AID 2272;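 active = GFP response above 150% of the DMSO control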;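 also: ratio of well signal to plate DMSO mean so 100% equals DMSO level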); details: S. cerevisiae MEP2-GFP strain, 3 h, at 10 µM, stronger effect = higher value
[4] = yeast AGP1-GFP fluorescence change, single-dose – cell-based, flow cytometry, S. cerevisiae, cherry picks, confirmation (AID 2273);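 also: median GFP channel fluorescence over the whole cell population gate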; details: S. cerevisiae AGP1-GFP strain, 3 h, at 10 µM
[5] = TOR pathway CIT2 reporter hit retest – S. cerevisiae, GFP fusion, cherry picks, mother/daughter gates, confirmation (AID 2274); details: S. cerevisiae CIT2-GFP strain, flow cytometry, 3 h, at 10 µM, stronger effect = higher value
[6] = measured here: daughter cell gate
[7] = measured here: mother cell gate
[8] = measured here: daughter cell gate response
[9] = measured here: mother cell gate response

SMILES	GFP response vs DMSO [1]	GFP response vs DMSO [1, 6] [%]	GFP response vs DMSO [1, 7] [%]	GFP response relative to DMSO [2]	GFP response relative to DMSO [2, 8] [%]	GFP response relative to DMSO [2, 9] [%]	GFP response vs DMSO [3]	GFP response, % of DMSO [4]	GFP response, % of DMSO [5]	GFP response, % of DMSO [5, 6] [%]	GFP response, % of DMSO [5, 7] [%]
CSc1nc2ccc(S(=O)(=O)N3CCCC3)cc2s1	90.5% (inactive)	85.5	93.3	135% (inactive)	128	140	95.7% (inactive)	94.1% (inactive)	78.2% (inactive)	75.2	80.5
CCOC(=O)Cc1csc(NC(=O)c2sc3nc4c(C)cc(C)cc4cc3c2N)n1	104% (inactive)	96.7	97.7	84.2% (inactive)	89.5	92.1	109% (inactive)	97.2% (inactive)	115% (inactive)	110	118
COCc1nnc(NC(=O)c2ccc(S(=O)(=O)N(C)C3CCCCC3)cc2)o1	97.6% (inactive)	98.6	97.2	103% (inactive)	102	104	102% (inactive)	97.8% (inactive)	103% (inactive)	103	102
Cc1ccc(C=C2C(Cl)=C(Cl)C(Cl)=C2Cl)cc1	103% (inactive)	102	97.7	148% (inactive)	139	161	114% (inactive)	105% (inactive)	106% (inactive)	105	94.7
COc1ccc(N2CCN(C(=O)c3ccccc3)CC2)c([N+](=O)[O-])c1	101% (inactive)	98.8	103	106% (inactive)	104	108	107% (inactive)	102% (inactive)	91.5% (inactive)	93.8	96.8
Cc1ccc(/C=C/C(=O)c2ccccc(=O)c2O)c(C)c1	90.2% (inactive)	112	93.5	152% (active)	146	158	137% (inactive)	84.3% (inactive)	103% (inactive)	99.2	96.8
O=C1c2cccc3c([N+](=O)[O-])ccc(c23)C(=O)N1O	131% (inactive)	136	124	249% (active)	250	251	404% (active)	132% (inactive)	256% (active)	247	223
COc1ccc(/C=C2\Sc3ccc(C(=O)N4CCc5ccccc5C4)cc3N(C)C2=O)cc1	98.4% (inactive)	97.4	99.5	99.2% (inactive)	99.2	98.3	102% (inactive)	102% (inactive)	99.7% (inactive)	99.1	98.5
O=C1Nc2ccc(Br)cc2/C1=C/C1CC=CCC1 (stereo not given)	106% (inactive)	100	105	131% (inactive)	122	135	133% (inactive)	111% (inactive)	108% (inactive)	108	104
COC(=O)Cc1ccc(OCc2ccc(Cl)nc2)cc1	97.8% (inactive)	97.5	98.6	107% (inactive)	107	106	97.5% (inactive)	101% (inactive)	95% (inactive)	94.6	94.5
Cc1cccc(CS(=O)(=O)c2ncc(Cl)c(C(=O)NCc3ccccc3)n2)c1	99% (inactive)	96.4	99.1	108% (inactive)	108	108	100% (inactive)	102% (inactive)	95.2% (inactive)	91.5	95.5
O=C(COC(=O)CCc1nc2ccccc2s1)Nc1nc(-c2ccccc2)cs1	101% (inactive)	100	100	96.2% (inactive)	98.7	97.2	100% (inactive)	101% (inactive)	102% (inactive)	98.1	103
c1cc2c(cc1C1CCCCC1)c1c3n2CCCNC3CCC1 (stereo not given)	101% (inactive)	99	100	101% (inactive)	102	102	111% (inactive)	105% (inactive)	100% (inactive)	96.5	98.7
COc1ccccc1Oc1ccc(S(=O)(=O)N2CCCC2)cc1	102% (inactive)	100	103	91.4% (inactive)	91	95.2	95.7% (inactive)	93.5% (inactive)	93.9% (inactive)	94.8	92.3
O=C(N=Nc1c(O)[nH]c2ccccc12)c1ccco1	98.2% (inactive)	98.6	97.8	99.8% (inactive)	98.2	102	98.8% (inactive)	100% (inactive)	103% (inactive)	102	102
